Laboratory results: ChEMBL document CHEMBL1145084, “Polymer-assisted solution-phase library synthesis and crystal structure of alpha-ketothiazoles as tissue factor VIIa inhibitors” (J Med Chem, 2003)

Experiments:
Prothrombin = Prothrombin (Homo sapiens, UniProt P00734); assay: Inhibitory activity against thrombin (IIa).
How it was run: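 Human thrombin (0.28 nM) with H-D-Phe-Pip-Arg-p-nitroaniline (0.06 mM) in 50 mM Tris-HCl pH 8.0, 100 mM NaCl, 0.1% BSA. Immediate background read at 405 nm, then 60 min at room temperature before measuring p-nitroaniline release rate at 405 nm. Seven concentrations in duplicate; % inhibition versus control; IC50 by four-parameter logistic regression.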

Coagulation factor X = Coagulation factor X (Homo sapiens, UniProt P00742); assay: Inhibitory activity against coagulation factor X.
Coagulation factor X, sequence (P00742 41-179 limits assumed): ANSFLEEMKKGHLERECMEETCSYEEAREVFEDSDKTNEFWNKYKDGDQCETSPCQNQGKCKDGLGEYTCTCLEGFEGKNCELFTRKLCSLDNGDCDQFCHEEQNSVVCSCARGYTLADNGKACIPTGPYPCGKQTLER
Coagulation factor X, sequence (P00742 235-488 limits assumed): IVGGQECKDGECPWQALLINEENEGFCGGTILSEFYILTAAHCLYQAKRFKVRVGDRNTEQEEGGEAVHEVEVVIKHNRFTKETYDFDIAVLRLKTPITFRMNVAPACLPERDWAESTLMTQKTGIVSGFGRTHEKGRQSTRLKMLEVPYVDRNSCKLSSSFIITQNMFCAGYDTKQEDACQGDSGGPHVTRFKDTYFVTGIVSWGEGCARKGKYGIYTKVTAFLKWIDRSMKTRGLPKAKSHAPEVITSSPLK
How it was run: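 Human Factor Xa (0.3 nM) with chromogenic substrate S-2765 (0.15 mM) in 50 mM Tris-HCl pH 8.0, 100 mM NaCl, 0.1% BSA. A405 background read taken at once, then 60 min at room temperature, then p-nitroaniline release rate at 405 nm. Duplicates at seven concentrations; % inhibition versus control; IC50 from four-parameter logistic fit, averaged over the duplicates.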

Coagulation factor VII = molecular target: T1, Coagulation factor VII (Homo sapiens, UniProt P08709); assay: Inhibitory activity against tissue coagulation factor VII.
T1 sequence (P08709 whole entry): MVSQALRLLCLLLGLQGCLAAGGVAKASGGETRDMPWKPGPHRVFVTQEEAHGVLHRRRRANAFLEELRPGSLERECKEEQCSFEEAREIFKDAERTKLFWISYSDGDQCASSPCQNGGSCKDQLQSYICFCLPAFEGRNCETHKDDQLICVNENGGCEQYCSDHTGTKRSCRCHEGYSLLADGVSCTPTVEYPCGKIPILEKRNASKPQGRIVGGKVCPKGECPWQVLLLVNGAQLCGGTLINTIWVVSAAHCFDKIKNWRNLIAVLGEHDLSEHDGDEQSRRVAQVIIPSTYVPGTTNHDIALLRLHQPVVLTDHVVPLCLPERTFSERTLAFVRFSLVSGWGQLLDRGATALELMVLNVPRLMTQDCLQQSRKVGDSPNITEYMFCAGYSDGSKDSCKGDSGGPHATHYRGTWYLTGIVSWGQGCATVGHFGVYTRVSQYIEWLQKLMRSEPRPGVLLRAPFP
How it was run: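 Complex of recombinant soluble tissue factor (100 nM) and recombinant human Factor VIIa (2 nM). Substrate N-methylsulfonyl-D-Phe-Gly-Arg-p-nitroaniline at 0.4 mM in 5 mM CaCl2, 50 mM Tris-HCl pH 8.0, 100 mM NaCl, 0.1% BSA. Background A405 read first; after 60 min at room temperature, hydrolysis rate read at 405 nm. Duplicates at seven concentrations; IC50 is the duplicate average.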

[1] = molecular target: Thrombin and coagulation factor VII (Homo sapiens) (UniProt P00734+P08709); assay: Selectivity for coagulation factor VIIa over thrombin IIa.; assay type: protein assay

IC50 (Prothrombin) [µM] | IC50 (Coagulation factor X) [µM] | IC50 (Coagulation factor VII) [µM] | Selectivity [1] | Compound
28.1 | 2.77 | 0.7 | 40 | Cc1cccc(C)c1C[C@H](NC(=O)[C@@H](Cc1ccccc1)NS(=O)(=O)Cc1ccccc1)C(=O)N[C@@H](CCCN=C(N)N)C(=O)c1nccs1
10.4 | 0.54 | 0.9 | 12 | N=C(N)NCCC[C@H](NC(=O)[C@H](CCc1ccccc1)NC(=O)[C@@H](Cc1ccccc1)NS(=O)(=O)Cc1ccccc1)C(=O)c1nccs1
